# Data reported in ChEMBL document CHEMBL1833891, “New inhibitors of colony spreading in Bacillus subtilis and Bacillus anthracis” (Bioorg Med Chem Lett, 2011).
# Activity calls are given as the source filed them. The calls are words filed in the database; no cut-off is given here.
# What was measured:
# Bacillus anthracis [1] = assay: Antibacterial activity against Bacillus anthracis Sterne assessed as inhibition of surface colony-spreading at 75 ug after overnight incubation; assay type: functional, organism-based
# Bacillus subtilis [2] = assay: Antibacterial activity against Bacillus subtilis NCIB 3610 DS1677 harboring marker-less hag mutant assessed as inhibition of surface colony-spreading at 15 ug/ml after overnight incubation at 32 degree C relative to control; assay type: functional; conditions: subsp. subtilis str. NCIB 3610 DS1677
# Summary of the method: (§1)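 DS1677 inoculated at the centre of Tryptic soy broth soft agar (7 g L⁻¹) containing compound, incubated, then average colony diameter measured. % inhibition of spreading is relative to a DMSO control. Duplicate or triplicate, with the assay repeated if replicates differed by >10% in diameter. NPG isomers at 30 µg mL⁻¹, other compounds at 15 µg mL⁻¹.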
# Bacillus anthracis [3] = assay: Antibacterial activity against Bacillus anthracis Sterne assessed as inhibition of surface colony-spreading after overnight incubation; assay type: functional, organism-based
# Bacillus subtilis [4] = assay: Antibacterial activity against Bacillus subtilis NCIB 3610 DS1677 harboring marker-less hag mutant assessed as inhibition of surface colony-spreading at 75 ug/ml after 24 hrs relative to control; assay type: functional; conditions: subsp. subtilis str. NCIB 3610 DS1677
# Summary of the method: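 Marker-less hag mutant DS1677 on MK agarose (semi-solid, complete defined nutrients) plates containing 75 µg mL⁻¹ compound in DMSO. Control plates contained 75 µg mL⁻¹ DMSO. Colony spreading compared with control.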
# Bacillus subtilis [5] = assay: Antibacterial activity against Bacillus subtilis NCIB 3610 DS1677 harboring marker-less hag mutant assessed as inhibition of surface colony-spreading at 30 ug/ml after overnight incubation at 32 degree C relative to control; assay type: functional; conditions: subsp. subtilis str. NCIB 3610 DS1677; summary of the method: as §1
# Bacillus subtilis [6] = assay: Antibacterial activity against Bacillus subtilis NCIB 3610 DS1677 harboring marker-less hag mutant assessed as inhibition of surface colony-spreading after 16 hrs relative to control; assay type: functional; conditions: subsp. subtilis str. NCIB 3610 DS1677, 16 h
# Summary of the method: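 B. subtilis hag deletion strain DS1677: 3 µL of an overnight LB culture spotted on Tryptic soy broth agar (7 g L⁻¹), dried 3–4 h, with graded inhibitor levels. Plates in duplicate, grown 16 h at 32 °C. IC50 derived from measured colony diameters.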
# Proteus mirabilis = assay: Antibacterial activity against Proteus mirabilis 7002 assessed as inhibition of swarming by plate swarm assay; assay type: functional, organism-based
# Summary of the method: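 Proteus plate swarm assay. Each compound at 75 µg mL⁻¹ in the plate, with swarming judged by visible effect.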
# Bacillus subtilis [7] = assay: Antibacterial activity against erythromycin-lincomycin resistant Bacillus subtilis NCIB 3610 DS64 harboring hag deletion mutant assessed as inhibition of surface colony-spreading at 75 ug/ml after 24 hrs relative to control; assay type: functional; conditions: subsp. subtilis str. NCIB 3610 DS64
# Summary of the method: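 hag mutant DS64 (MLS antibiotic marker) inoculated at the centre of MK agarose plates with or without 75 µg mL⁻¹ compound, grown 24 h at 37 °C. Surface film spreading scored against the untreated plate.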
compound,measurement,setting,value
CS(=O)(=O)c1ccc([C@@H](O)[C@H](O)CO)cc1,inhibition,Bacillus anthracis [1],Active
same,inhibition at 15 µg/mL,Bacillus subtilis [2],69.1%
O=[N+]([O-])c1ccc([C@@H](O)[C@@H](O)CO)cc1,IC50,Bacillus anthracis [3],> 150 µM
same,inhibition,Bacillus subtilis [4],Active
same,inhibition at 30 µg/mL,Bacillus subtilis [5],24.8%
same,IC50,Bacillus subtilis [6],122 µM
same,inhibition,Proteus mirabilis,Active
COC[C@H](O)[C@H](O)c1ccc(S(C)(=O)=O)cc1,inhibition at 15 µg/mL,Bacillus subtilis [2],10.1%
CS(=O)(=O)c1ccc([C@H](O)[C@H](O)CO)cc1,inhibition at 15 µg/mL,Bacillus subtilis [2],1.6%
CS(=O)(=O)c1ccc([C@@H](O)[C@@H](O)CO)cc1,IC50,Bacillus anthracis [3],12 µM
same,inhibition,Bacillus anthracis [1],Active
same,inhibition at 15 µg/mL,Bacillus subtilis [2],95.3%
OCC(O)C(O)c1ccccc1 (mixture of isomers),inhibition at 15 µg/mL,Bacillus subtilis [2],12.9%
CS(=O)(=O)c1ccc([C@H](O)[C@@H](O)CO)cc1,inhibition at 15 µg/mL,Bacillus subtilis [2],0%
C=C[C@H](O)c1ccc(S(C)(=O)=O)cc1,inhibition at 15 µg/mL,Bacillus subtilis [2],21.3%
CO[C@H](c1ccc(S(C)(=O)=O)cc1)[C@@H](O)CO,inhibition at 15 µg/mL,Bacillus subtilis [2],0%
CS(=O)(=O)c1ccccc1[C@@H](O)[C@@H](O)CO,inhibition at 15 µg/mL,Bacillus subtilis [2],0%
O=[N+]([O-])c1ccc([C@@H](O)[C@H](O)CO)cc1,inhibition,Bacillus subtilis [4],inactive
same,inhibition at 30 µg/mL,Bacillus subtilis [5],16.1%
same,inhibition,Proteus mirabilis,Active
CS(=O)(=O)Oc1ccc(C(O)C(O)CO)cc1 (mixture of isomers),inhibition at 15 µg/mL,Bacillus subtilis [2],11.5%
O=[N+]([O-])c1ccc(C(O)C(O)CO)cc1 (stereo not given),inhibition,Bacillus subtilis [7],Active
CSc1ccc(C(O)C(O)CO)cc1 (mixture of isomers),inhibition at 15 µg/mL,Bacillus subtilis [2],0%
CS(=O)(=O)c1cccc(C(O)C(O)CO)c1 (mixture of isomers),inhibition at 15 µg/mL,Bacillus subtilis [2],10.5%
O=[N+]([O-])c1ccc([C@H](O)[C@H](O)CO)cc1,inhibition,Bacillus subtilis [4],inactive
same,inhibition at 30 µg/mL,Bacillus subtilis [5],1.5%
same,inhibition,Proteus mirabilis,inactive
OCC(O)C(O)c1ccc(O)cc1 (mixture of isomers),inhibition at 15 µg/mL,Bacillus subtilis [2],12.9%
COC[C@H](O)[C@H](OC)c1ccc(S(C)(=O)=O)cc1,inhibition at 15 µg/mL,Bacillus subtilis [2],0%
COC[C@H](OC)[C@H](OC)c1ccc(S(C)(=O)=O)cc1,inhibition at 15 µg/mL,Bacillus subtilis [2],18.5%
NS(=O)(=O)c1ccc(C(O)C(O)CO)cc1 (mixture of isomers),inhibition at 15 µg/mL,Bacillus subtilis [2],4.5%
O=[N+]([O-])c1ccc([C@H](O)[C@@H](O)CO)cc1,inhibition,Bacillus subtilis [4],inactive
same,inhibition at 30 µg/mL,Bacillus subtilis [5],0%
same,inhibition,Proteus mirabilis,inactive
COC(=O)c1ccc(C(O)C(O)CO)cc1 (mixture of isomers),inhibition at 15 µg/mL,Bacillus subtilis [2],0%
